Experimental data published in publication PMC4245176 (Journal of Chemical Information and Modeling, 2014).
“Also recorded” adds a separate entry of the source.

Assays:
[1] = system: HIV-1_89BZ167; assay: PBMC-based HIV-1 replication assay; type: cell-based; conditions: HIV-1 replication in primary human PBMCs
Summary of the method: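 Fresh human PBMCs from HIV-1/HBV-seronegative donors were stimulated with 4 μg/mL PHA for 48–72 h and kept in 20 U/mL rhIL-2. Cells from ≥2 donors were pooled at 5 × 10^4 cells/well and infected with 89BZ167 (subtype B, CXCR4-tropic) at MOI ≅0.1 with nine compound concentrations (triplicate wells) for 7 days. Supernatant RT activity gave infection as % of compound-free control, from which IC50 was derived.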

[2] = system: peripheral blood mononuclear cells (PBMCs); assay: MTS cytotoxicity assay in PBMCs; type: cell-based, human; conditions: up to the highest test concentration of 100 μM
Summary of the method: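 Cytotoxicity was read by MTS addition alongside the 7-day HIV-1 infection of pooled PHA/IL-2-stimulated human PBMCs (5 × 10^4 cells/well, nine compound concentrations, triplicate wells). The maximum concentration tested was 100 μM. CC50 is the half-maximal cytotoxic concentration. TI = CC50/IC50, with IC50 taken from the RT-based antiviral readout against 89BZ167.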

[3] = biological target: HIV-1NL4-3 CA protein (Human immunodeficiency virus type 1 group M subtype B, UniProt P12493); assay: SPR direct binding to immobilized CA
Summary of the method: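 CA was amine-coupled at 100 μg/mL in sodium acetate pH 4.5 onto an EDC/sulfo-NHS-activated GLH chip, with a nonspecific-antibody reference surface. A 10 mM DMSO stock of test compound was serially diluted 2-fold to 18.75–300 μM in PBS-T pH 7.4 with 5% DMSO. One-shot kinetics ran at 100 μL/min, 2 min association and 2 min dissociation. Buffer and reference responses were subtracted, and data were fitted to a 1:1 model.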

[4] = biological target: HIV-1 CA Ile37Ala (Human immunodeficiency virus type 1 group M subtype B, UniProt P12493, I169A); assay: SPR binding site analysis, mutant CA; conditions: 50 μM compound, equilibrium response normalized to theoretical Rmax
Summary of the method: (§1)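 Wild-type and Ala-mutant CA were amine-coupled to a GLH chip at 100 μg/mL in sodium acetate pH 4.5, after EDC (0.2 M)/sulfo-NHS (0.05 M) activation for 5 min at 25 °C, then capped with 1 M ethanolamine pH 8.0. Test compound was injected at 100 μL/min with a 2 min association. Rmax assumed 1:1 per surface. Responses from 12 replicate injections per surface were analysed.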

[5] = biological target: HIV-1 CA Lys170Ala (Human immunodeficiency virus type 1 group M subtype B, UniProt P12493, K302A); assay: SPR binding site analysis, mutant CA; conditions: 50 μM compound, equilibrium response normalized to theoretical Rmax
Summary of the method: as §1

[6] = biological target: HIV-1 CA Asn139Ala (Human immunodeficiency virus type 1 group M subtype B, UniProt P12493, N271A); assay: SPR binding site analysis, mutant CA; conditions: 50 μM compound, equilibrium response normalized to theoretical Rmax
Summary of the method: as §1

[7] = biological target: HIV-1 CA Gln179Ala (Human immunodeficiency virus type 1 group M subtype B, UniProt P12493, Q311A); assay: SPR binding site analysis, mutant CA; conditions: 50 μM compound, equilibrium response normalized to theoretical Rmax
Summary of the method: as §1

[8] = biological target: HIV-1 CA Ser41Ala (Human immunodeficiency virus type 1 group M subtype B, UniProt P12493, S173A); assay: SPR binding site analysis, mutant CA; conditions: 50 μM compound, equilibrium response normalized to theoretical Rmax
Summary of the method: as §1

[9] = biological target: HIV-1 CA Pro38Ala (Human immunodeficiency virus type 1 group M subtype B, UniProt P12493, P170A); assay: SPR binding site analysis, mutant CA; conditions: 50 μM compound, equilibrium response normalized to theoretical Rmax
Summary of the method: as §1

[10] = biological target: HIV-1 CA Arg173Ala (Human immunodeficiency virus type 1 group M subtype B, UniProt P12493, R305A); assay: SPR binding site analysis, mutant CA; conditions: 50 μM compound, equilibrium response normalized to theoretical Rmax
Summary of the method: as §1

SMILES: O=[N+]([O-])c1cccc(-c2nc3c4cc(I)ccc4c4ccccc4c3[nH]2)c1 [Compound 34, 5-iodo-2-(3-nitrophenyl)-1H-phenanthro[9,10-d]imidazole]
- improvement in antiviral potency over I-XW-053 (compound 1) [1]: 11 fold
- toxicity / viability of PBMCs [2]: no toxicity; also recorded: not toxic
- Kd [3]: 11.8 ± 4.7 µM
- effect of mutation on compound binding versus wild-type CA [4]: no effect
- effect of mutation on compound binding versus wild-type CA [5]: loss of favorable interactions; also recorded: major effect
- effect of mutation on compound binding versus wild-type CA [6]: no effect
- effect of mutation on compound binding versus wild-type CA [7]: loss of favorable interactions
- effect of mutation on compound binding versus wild-type CA [8]: loss of favorable interactions
- effect of mutation on compound binding versus wild-type CA [9]: increase the interaction
- effect of mutation on compound binding versus wild-type CA [10]: increase the interaction
